Assay outcomes deposited in PubChem by Sanford-Burnham Center for Chemical Genomics.
STEP inh – blocks human striatal-enriched tyrosine phosphatase; inhibition, % at 20 µM; AID 588621; 0.25% of 360,000 active; recombinant STEP, OMFP fluorogenic substrate, fluorescence; P54829;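 active = inhibition at 20 µM, scaled per plate between control wells, above about 37%, limit read from the data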
Target sequence (P54829 whole entry, looked up): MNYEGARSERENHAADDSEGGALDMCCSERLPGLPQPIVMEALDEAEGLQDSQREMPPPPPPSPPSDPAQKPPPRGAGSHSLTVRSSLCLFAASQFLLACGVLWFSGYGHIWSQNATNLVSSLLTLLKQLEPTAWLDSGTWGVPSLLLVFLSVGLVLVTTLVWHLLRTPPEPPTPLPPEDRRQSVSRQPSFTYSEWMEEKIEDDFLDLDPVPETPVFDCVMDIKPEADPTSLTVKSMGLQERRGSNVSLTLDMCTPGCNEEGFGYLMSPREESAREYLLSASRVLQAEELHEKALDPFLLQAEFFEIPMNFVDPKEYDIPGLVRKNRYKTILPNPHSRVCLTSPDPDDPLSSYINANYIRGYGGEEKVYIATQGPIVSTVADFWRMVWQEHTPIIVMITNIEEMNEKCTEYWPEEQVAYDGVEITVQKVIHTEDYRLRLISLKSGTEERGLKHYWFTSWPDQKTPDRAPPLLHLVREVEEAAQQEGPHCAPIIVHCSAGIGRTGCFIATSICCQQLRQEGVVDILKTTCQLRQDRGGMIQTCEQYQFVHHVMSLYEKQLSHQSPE
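System: STEP phosphatase, cell-free reaction; Buffer or medium: Bis-Tris pH 6.0 buffer with DTT, detergent; Incubation: 20 min at room temperature, dark; Measured by: fluorescence, 480/540 nm.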
SUMO1 PPI mod – alters human SUMO1 binding to SIM partners; inhibition, % at 20 µM; 0.33% of 360,000 active; SUMO1 binding to a labelled peptide, TR-FRET, 1 h; in the data active = inhibition above about 37%
Target sequence (P63165 whole entry, looked up): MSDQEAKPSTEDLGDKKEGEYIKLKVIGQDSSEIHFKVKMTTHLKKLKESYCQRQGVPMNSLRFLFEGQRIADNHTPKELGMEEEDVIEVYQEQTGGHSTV
LMPTP inh – LMPTP (human) inhibition. inhibition, % at 20 µM. recombinant LMPTP-A, OMFP fluorogenic substrate, fluorescence intensity. P24666. 0.22% of 360,000 active;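 active = compounds that cut the enzyme signal by at least half of the control window in the single-dose screen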
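Assay system: LMPTP-A enzyme. Input: 0.625 nM LMPTP-A final. Probe or stimulus: 400 µM OMFP. Compound dosing: single 20 µM dose. Schedule: 50 min dark incubation at room temperature. Detection: fluorescence intensity of OMFP turnover product. Read-out: percent inhibition versus substrate-only and uninhibited controls. Benchmarks: no-enzyme low control, uninhibited high control.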
Scp-1 inhibitor – blocks human Scp-1 phosphatase activity; Recombinant Scp1, phosphopeptide, malachite green phosphate absorbance; AID 493091; 0.88% of 340,000 active; Q9GZU7; inhibition, % at 20 µM;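 active = inhibition above about 50% at 20 µM, limit read from the data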
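Test system: SCP-1 phosphatase catalytic domain, residues 76-261 | Compound dosing: One concentration, 20 µM, with 1.0% DMSO | Schedule: 45 min room-temperature reaction, 5 min colour, 30 min stabiliser | Detection: Absorbance at 630 nm | Read-out basis: % inhibition of SCP-1 phosphate liberation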
FAS TE block – inhibitors of human fatty acid synthase thioesterase domain. recombinant FAS-TE, OMFH fluorogenic substrate, fluorescence endpoint. inhibition, % at 15 µM. 0.67% of 360,000 active. AID 602261;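 active = compounds whose normalised, plate-corrected inhibition of enzyme fluorescence in the single-dose primary screen is 50% or more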
Of the large screens only hits and unclear results are named; the others gave an inactive call. Only some compounds are listed: those with a hit (about 1.9% of all), similar ones and a draw of the others.

O=C(NCc1cccnc1)C1CCN(C(=O)c2ccc(Cl)cc2Cl)CC1	none
CCCCNC(=O)C1CC(=O)N(CCc2ccc(C)cc2)C1 (configuration not stated)	none
Cc1ccc(N=C2NC(=O)/C(=C/C=C/c3ccco3)S2)cc1	none
CN(Cc1cn(Cc2ccc(Cl)cc2)nn1)C1CN(Cc2cn(Cc3ccc(Cl)cc3)nn2)S(=O)(=O)C1 (configuration not stated)	none (no result: STEP inh, Scp-1 inhibitor)
Cc1cc(N2CCN(C(C(=O)NC3CCCC3)c3ccco3)CC2)c2ccccc2n1 (configuration not stated)	LMPTP inh 56 (no result: STEP inh, Scp-1 inhibitor, FAS TE block)
Cc1nc2scc(C)n2c(=O)c1S(=O)(=O)N1CCN(c2cccc(C(F)(F)F)c2)CC1	none
O=C(Nc1ccc2c(c1)OCO2)c1cc(-c2ccc(O)cc2)on1	SUMO1 PPI mod 39
O=C(CN1C(=O)C2CC=CCC2C1=O)Nc1ccccc1N1CCCC1 (configuration not stated)	none
CC(C)OC(=O)c1ccc(NC(=O)Cn2c(-c3nonc3N)nc3ccccc32)cc1	SUMO1 PPI mod 43
O=C1c2c(O)ccc(O)c2C(=O)c2c(NCCNCCO)ccc(NCCNCCO)c21	SUMO1 PPI mod 93
CCn1cc(C(=O)O)c(=O)c2cc(F)c(N3CCN(C(=S)NC(=O)c4c(OC)cccc4OC)CC3)cc21	LMPTP inh 65
COc1ccc(S(=O)(=O)Nc2ccc3c(c2)C(=O)N([C@H](C)CO)C[C@H](C)[C@@H](CN(C)S(=O)(=O)c2cn(C)cn2)OCCCC[C@H](C)O3)cc1	none (no result: Scp-1 inhibitor)
O=C(COC(=O)c1c2c(nc3ccccc13)/C(=C/c1ccco1)CC2)NC1CCCC1	Scp-1 inhibitor 78
O=C1CSC(=S)N1/N=C/c1ccc(O)c(O)c1O	LMPTP inh 65, Scp-1 inhibitor 53
COc1cccc(N=Nc2c(=O)[nH]n3c(=O)c4c([nH]c23)CCC4)c1	none
Cn1nc(C(=O)OCC(=O)Nc2cc(Cl)ccc2C#N)c2ccccc2c1=O	none
Cn1c(N)c(C(=O)COC(=O)c2ccc3c(c2)C(=O)N(c2ccc(Cl)cc2)C3=O)c(=O)n(C)c1=O	SUMO1 PPI mod 64.1
COc1ccc(C2=CC3=C(Br)C(=O)C(C)(OC(=O)c4cccs4)C(=O)C3=CO2)cc1 (configuration not stated)	SUMO1 PPI mod 44
Cc1ccc(NC(=S)NNc2ccc([N+](=O)[O-])cc2S(=O)(=O)Nc2ccccc2C(=O)O)cc1C	FAS TE block 62
O=C(OCCNc1nc(-c2ccccc2)nc2ccccc12)c1cccnc1	LMPTP inh 62
C#Cc1cccc(N2C(=O)C3C4C=CC(C3C2=O)C2C(=O)N(c3cccc(C#C)c3)C(=O)C42)c1 (configuration not stated)	none
Cc1cc2nc(-c3ccc(SCc4ccc(C(=O)O)cc4)nc3)[nH]c2cc1C	STEP inh 91.8, LMPTP inh 68.0, Scp-1 inhibitor 78.7
CN(C)c1ccc2c(=O)cc[nH]c2c1	none (no result: Scp-1 inhibitor)
CCOc1ccc(CCNC(=O)CCS(=O)(=O)c2ccc(Br)cc2)cc1OCC	none
C[C@@H]1C(c2cccc(Cl)c2)=NN(c2ccc(Br)cc2)[C@H]1C(=O)N1CCOC1=O	FAS TE block 56
C=CCn1c(SCC(=O)NCC2CCCO2)nnc1-c1ccncc1 (configuration not stated)	none
CCOC(=O)C1=C(C)N(C)C(=O)NC1c1cccc(O)c1 (configuration not stated)	SUMO1 PPI mod 56.2
CC(=O)c1c(C)[nH]c(C(=O)OCC(=O)Nc2ccc3[nH]c(=O)[nH]c3c2)c1C	SUMO1 PPI mod 60.8
CC(C)Nc1ncnc2c1ncn2[C@H]1CN(C2CCCC2)C[C@@H](CO)O1	none (no result: Scp-1 inhibitor)
COc1ccc(Cl)cc1/C=N/NC(=O)c1c(-c2ccccc2)noc1C	SUMO1 PPI mod 53
COc1ccc(C2=NN(C(=O)c3ccco3)C(c3ccco3)C2)cc1OC (configuration not stated)	none
Cc1cc(C)cc(NC(=O)c2ccc(CNc3c(N4CCOCC4)c(=O)c3=O)cc2)c1	SUMO1 PPI mod 42
CCOc1cc(/C=N/Nc2ccc(S(=O)(=O)Nc3ccccc3C(=O)O)cc2[N+](=O)[O-])cc(Cl)c1O	SUMO1 PPI mod 66 (no result: Scp-1 inhibitor)
Cn1nc(C(C)(C)C)c([N+](=O)[O-])c1C(=O)NC1CCCCC1	none
CC(OC(=O)C1CCN(c2ccc(C(F)(F)F)cn2)CC1)C(=O)c1ccccc1 (configuration not stated)	none
O=C(COC(=O)c1ccc(F)c(S(=O)(=O)N2CCOCC2)c1)Nc1ccc2[nH]c(=O)[nH]c2c1	SUMO1 PPI mod 61.4
CC(=O)Nc1ccc(-c2nc3cc(Cl)ccc3o2)cc1	Scp-1 inhibitor 62
CC(=O)c1sc(Nc2nc3cc4c(cc3s2)OCO4)nc1C	SUMO1 PPI mod 40
S=C(Cc1cccnc1)N1CCOCC1	none
CN(C)CCNC(=O)c1cccc(-c2cnc3c(NC=O)cc(/C=C/c4ccccc4)cn23)c1	none (no result: Scp-1 inhibitor)
Cc1ccc(CNC2CCCCC2)s1	none
CC1=NN(c2ccccc2)C(=O)/C1=C/C=C/C=C/N(C)C	none
COc1ccc(/C=C/CN2CCC(C(=O)NC(c3ccc(F)cc3)c3ccc4ccccc4n3)CC2)cc1 (configuration not stated)	none (no result: Scp-1 inhibitor)
O=C(COC(=O)c1ccc(Br)o1)Nc1ccc2[nH]c(=O)[nH]c2c1	SUMO1 PPI mod 38.5
O=c1[nH][nH]c2c(N=Cc3ccccc3O)ccc(F)c12	STEP inh 94.2, SUMO1 PPI mod 91.9, LMPTP inh 70.3, Scp-1 inhibitor 91.5
CN(C)CCNc1ncnc2c1ncn2[C@H]1CN(Cc2ccc(-c3ccccc3)cc2)C[C@@H](CO)O1	none (no result: Scp-1 inhibitor)
COC(=O)[C@@]12C[C@@H](CC(=O)N3CCN(C(=O)C4CC4)CC3)C(=O)N(Cc3ccco3)C1=CCC(C)(C)C2	none (no result: STEP inh, Scp-1 inhibitor, FAS TE block)
O=C1CCN(Cc2ccccc2)C=C1c1ccc(Br)cc1	none
O=C(Nc1cc(S(=O)(=O)N2CCOCC2)ccc1Cl)C(=O)c1c(-c2ccccc2)cc2ccccn12	FAS TE block 76.3
COc1cc2c(cc1OC)C(=O)C(c1ccc3c(c1)OCO3)CC2 (configuration not stated)	none (no result: Scp-1 inhibitor)
CC(CNC(=O)c1cccs1)c1ccc([N+](=O)[O-])cc1 (configuration not stated)	SUMO1 PPI mod 56
COc1ccc2c(c1)OC[C@H]1[C@H]2N2C(=O)c3cc(C)ccc3NC(=O)[C@@]2(C)[C@H]1c1ccccc1	FAS TE block 76
COc1ccc(OC)c(CN2C(=O)CN(S(C)(=O)=O)CC2(C)C(=O)Nc2c(C)cccc2C)c1 (configuration not stated)	none (no result: STEP inh, Scp-1 inhibitor, FAS TE block)
O=C(NN1C(=O)CSC1=S)c1cccnc1	SUMO1 PPI mod 60
O=C(NCCCN1CCOCC1)c1sc2cc([N+](=O)[O-])ccc2c1Cl	STEP inh 93.4
CC(C)C[C@@H](CNCC(=O)[C@H](Cc1ccccc1)NC(=O)c1[nH]cnc1C(=O)N[C@H](CN)CC(C)C)NC(=O)c1nc[nH]c1C(=O)N[C@@H](CC(=O)O)C(=O)O	SUMO1 PPI mod 47
